High-throughput results (PubChem BioAssay)
DENV2 CPE: DENV2-induced cell death inhibition. DENV2-infected cells, cytopathic effect rescue, plate reader. CPE inhibition, % at 9.99 µM. 350,000 tested, 1.7% active. AID 651640; in the data active = CPE inhibition above about 20%, passing the limit was not always enough; inconclusive = no clear call, values can overlap the other calls; tested in BHK-21 cells
Ecoli rRNA inh: selective bacterial rRNA inhibition in E. coli. 350,000 tested, 1.6% active. GFP signal change (wild-type ribosome), % (concentration not given with the values). E. coli WT GFP vs humanized-ribosome RFP mutants, fluorescence, 24 h; active compounds read low; DMSO median 0, no signal -100;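 active = significant combined selectivity score with lowered wild-type GFP, culture density cut under 30%, mutant RFP and density less affected; inactive = any of these conditions unmet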
PglD DTNB: PglD (C. jejuni) enzyme inhibition | purified PglD enzyme, DTNB colorimetric CoA detection | inhibition, % at 12.5 µM | 360,000 tested, 0.098% active | AID 602405; in the data active = inhibition above about 16%, passing the limit was not always enough; inconclusive = no clear call, values can overlap the other calls
PGC1a acetyl inh: lowers PGC1a acetylation signal in U2OS cells; AlphaScreen anti-acetyl-lysine; with virally co-expressed GCN5 acetyltransferase; AID 651687; inhibition, % at 15.6 µM; 350,000 tested, 0.17% active;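 active = every replicate shows inhibition of at least 40%; inconclusive = mean inhibition at least 40% but some replicate below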
HIV Env fusion: blocks HIV Env-driven cell-cell fusion | inhibition, % at 12.3 µM | 360,000 tested, 1.1% active | AID 651610 | HeLa-JRFL Env/CEM21 cell fusion, luciferase;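 active = mean replicate inhibition score of at least 50 and every replicate individually at or above 50; inconclusive = only one of the two criteria met; inactive = mean below 50 and not all replicates reaching 50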
FN deposit inh: fibronectin deposition inhibition | inhibition, % at 12.6 µM | AID 743247 | AH1F fibroblasts, Alexa488-fibronectin deposition fluorescence, overnight | 350,000 tested, 0.086% active;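 active = mean inhibition across replicates of 30% or more, regardless of how many single replicates reach that level; inconclusive = mean under 30% yet at least half of replicates reach 30%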
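Assay system: AH1F fibroblasts assembling fluorescent fibronectin matrix; Amount: 10000 AH1F cells per well; Buffer or medium: DMEM, 2% serum; Probe or stimulus: Alexa488-fibronectin, 24 nM final in well; Doses: single compound dose, delivered by pin transfer; Incubation: 1 h adhesion, overnight exposure; Measured by: fluorescence 485/525 nm; Read-out: fibronectin deposition inhibition.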
Each line names hits and unclear results; the compound was inactive in the other large screens; ! = not confirmed by another sample; [ ] = another dose, or the depositor's remark. Shown are actives, neighbours in structure and some others; about 3.5% of the full set was active somewhere.

CCc1nnc(NC(=O)c2nc(S(=O)(=O)Cc3cccc(C)c3)ncc2Cl)s1	HIV Env fusion 63 (no result: PGC1a acetyl inh)
Cc1noc(C)c1NC(=O)Nc1ccc2c(c1)CC(=O)N([C@H](C)CO)C[C@H](C)[C@H](CN(C)C)O2	none (no result: HIV Env fusion, FN deposit inh)
Cn1c(N)c(C(=O)N2CCN(c3ccccc3)CC2)c(=O)n(C)c1=O	DENV2 CPE 37
COc1ccc(S(=O)(=O)Nc2ccc3c(c2)CC(=O)N([C@H](C)CO)C[C@H](C)[C@H](CN(C)S(=O)(=O)c2ccc(F)cc2)O3)cc1	HIV Env fusion 91[16.7 µM] (no result: DENV2 CPE, FN deposit inh)
CCCCCc1c(-c2ccccc2F)ncn1CCc1ccccc1OC	none (no result: PglD DTNB, PGC1a acetyl inh)
CC(C)Oc1ccc2ccccc2c1C=O	none (no result: DENV2 CPE, Ecoli rRNA inh, HIV Env fusion, FN deposit inh)
Cc1nc(Sc2ccc(Cl)cc2)c(C#N)c(C)c1[N+](=O)[O-]	Ecoli rRNA inh -20
Cc1cc(C)c2[nH]c(C(=O)Nc3ccc4c(c3)OCO4)cc2c1	DENV2 CPE 24 (no result: PglD DTNB)
CC(C)NC(=O)N[C@@H]1CC[C@@H](CCN)O[C@H]1CO	DENV2 CPE inconclusive
O=C(NCC[C@@H]1CC[C@@H](NS(=O)(=O)c2ccc(F)cc2)[C@@H](CO)O1)c1ccccc1F	none (no result: PglD DTNB, HIV Env fusion, FN deposit inh)
CC(C)NC(=O)Nc1cccc2c1O[C@@H](CN(C)C(=O)Nc1ccc(F)cc1)[C@@H](C)CN([C@H](C)CO)C2=O	DENV2 CPE 22 (no result: HIV Env fusion, FN deposit inh)
Cc1ccc(C(=O)N2CCN(c3ccc(NC(=O)c4ccc5c(c4)OCCO5)cc3)CC2)cc1	HIV Env fusion 64.8
CC1=NN(c2ccccc2)C(=O)C1C=Nc1ccccc1O (stereo not drawn)	Ecoli rRNA inh -19 (no result: PglD DTNB)
COc1cc(/C=N/NS(=O)(=O)c2ccc(C)cc2)ccc1OCc1cccc(C(=O)O)c1	HIV Env fusion 72
O=C(Nc1ccccc1F)N1CCCCN2[C@H](C1)[C@H](c1ccc(C3=CCCCC3)cc1)[C@@H]2CO	none (no result: Ecoli rRNA inh, HIV Env fusion, FN deposit inh)
COc1ccc(-c2cc(C#N)nc(NN)n2)cc1	DENV2 CPE 47
CC(=O)Oc1cccc(C2=CC(=O)CC(C)(C)C2=O)c1	DENV2 CPE 22 (no result: FN deposit inh)
CN(Cc1ccc(F)cc1)C(=O)c1cc(COc2ccc(-n3cncn3)cc2)on1	HIV Env fusion 62 (no result: FN deposit inh)
OCCNc1nc2nonc2nc1NCCO	none (no result: PglD DTNB)
N#Cc1ccc(-c2ccc([C@H]3[C@H](CO)N4CCCCN(S(=O)(=O)c5ccccc5)C[C@@H]34)cc2)cc1	DENV2 CPE 34 (no result: HIV Env fusion, FN deposit inh)
Nc1ccn(C2OC(COP(=O)(O)O)C(O)C2O)c(=O)n1 (stereo not drawn)	HIV Env fusion 82 (no result: PglD DTNB)
Cc1ccc2c(c1)-n1c(nc3ccc(C)cc3c1=O)C(Cc1ccc(O)cc1)NC2=O (stereo not drawn)	DENV2 CPE 33 (no result: PglD DTNB, PGC1a acetyl inh)
CCOC(=O)[C@@H]1[C@H]2COc3cc(OC)ccc3[C@H]2N2C(=O)N(c3ccc(C(F)(F)F)cc3)C(=O)[C@]12C	HIV Env fusion 109.0
COc1ccc(NC(=O)CCCOc2ccc(Cl)c(C)c2)cc1S(=O)(=O)N1CCOCC1	HIV Env fusion 59
O=C(C[C@H]1C=C[C@H](NC(=O)Nc2ccc3c(c2)OCO3)[C@@H](CO)O1)NCc1ccc2c(c1)OCO2	none (no result: FN deposit inh)
COc1cc(O)c(C(C)=O)c2c1C=CC(C)(C)O2	DENV2 CPE 27 (no result: HIV Env fusion, FN deposit inh)
CCS(=O)(=O)N1CCCCN2[C@H](CO)[C@@H](c3ccc(C#CC(C)(C)O)cc3)[C@H]2C1	DENV2 CPE 22 (no result: HIV Env fusion, FN deposit inh)
CCS(=O)(=O)Nc1ccc2c(c1)C(=O)N(C)C[C@@H](OC)[C@@H](C)CN(Cc1ccccn1)[C@H](C)CO2	none
O=C1NC(=S)NC1=Cc1ccc(Cl)cc1Cl	Ecoli rRNA inh -25
CO[C@H]1CN(C)C(=O)c2ccc(NC(=O)C3CC3)cc2OC[C@@H](C)N(C(=O)Cc2ccccn2)C[C@H]1C	none (no result: HIV Env fusion)
Cc1cc(Cl)c2oc(C(=O)N(C)CCCCN3CCOCC3)c(C)c2c1	DENV2 CPE 22
COc1ccc(-c2c(C(F)(F)F)nn(C)c2NC(=O)c2cccnc2)cc1	none
CO[C@@H]1CN(C)C(=O)c2cc(NC(=O)Nc3ccc(Cl)c(Cl)c3)ccc2OC[C@@H](C)NC[C@@H]1C	none (no result: DENV2 CPE)
S=C(Nc1ccccc1)N1N=CCC1c1ccccc1 (stereo not drawn)	none (no result: DENV2 CPE, Ecoli rRNA inh, FN deposit inh)
O=C(O)CCCCCCCCc1cn(CCc2c[nH]c3ccccc23)nn1	DENV2 CPE 20.6
O=C(Nc1cccc(S(=O)(=O)Nc2ccc(Cl)cc2)c1)c1ccc(Cl)nc1	HIV Env fusion 56 (no result: PglD DTNB, PGC1a acetyl inh, FN deposit inh)
Cc1ccc2[nH]c(C)c(CCNC(=O)c3c(N)no[n+]3[O-])c2c1	Ecoli rRNA inh -35 (no result: PglD DTNB)
O=C(N/N=C/c1cn(-c2ccccc2)nc1-c1cccnc1)c1ccc(F)cc1	Ecoli rRNA inh -25 (no result: PglD DTNB)
C[C@H](CO)N1C[C@H](C)[C@H](CN(C)C)Oc2ncc(-c3cc4ccccc4o3)cc2C1=O	none
COc1ccc2oc(C(=O)OCC(=O)N3CC(C)CC(C)C3)c(C)c2c1 (stereo not drawn)	none (no result: PglD DTNB)
O=C(NC[C@@H]1CC[C@@H]2[C@@H](CN2C(=O)NC2CCCC2)O1)c1ccc2c(c1)OCO2	none (no result: Ecoli rRNA inh, PglD DTNB, PGC1a acetyl inh, HIV Env fusion, FN deposit inh)
COC(=O)C[C@H]1CC[C@@H]2[C@@H](COc3ccc(NC(=O)Cc4cccs4)cc3C(=O)N2C)O1	FN deposit inh 40 (no result: PGC1a acetyl inh)
NS(=O)(=O)c1ccc(NC(=O)Nc2ccc(Cl)cc2)cc1	Ecoli rRNA inh -26 (no result: PglD DTNB, PGC1a acetyl inh)
Cc1ccc(S(=O)(=O)Nc2cccc3c2O[C@@H](CN(C)C(=O)Nc2ccc4c(c2)OCO4)[C@@H](C)CN([C@H](C)CO)C3=O)cc1	DENV2 CPE 22 (no result: HIV Env fusion, FN deposit inh)
COc1ccc(NC(=O)N(C)C[C@@H]2Oc3ccc(NC(=O)Cc4ccccc4)cc3C(=O)N([C@H](C)CO)C[C@H]2C)cc1	none (no result: FN deposit inh)
CCn1cc(Br)c(C(=O)NC(C)c2ccccc2)n1 (stereo not drawn)	none (no result: DENV2 CPE, Ecoli rRNA inh, HIV Env fusion, FN deposit inh)
COc1ccc(CN(C)C[C@@H]2OCCCC[C@@H](C)Oc3ccc(NS(=O)(=O)c4cn(C)cn4)cc3C(=O)N([C@H](C)CO)C[C@H]2C)cc1	none (no result: FN deposit inh)
CCOC(=O)c1c(C)[nH]c(C)c1C(=O)COC(=O)C1CCCN1S(=O)(=O)c1ccccc1F (stereo not drawn)	none (no result: DENV2 CPE, Ecoli rRNA inh, HIV Env fusion, FN deposit inh)
Cc1cc([N+](=O)[O-])ccc1NCc1ccccc1	none (no result: DENV2 CPE, Ecoli rRNA inh, HIV Env fusion, FN deposit inh)
